Reference: ChEMBL document CHEMBL1138356, “Design and synthesis of human immunodeficiency virus entry inhibitors: sulfonamide as an isostere for the alpha-ketoamide group” (J Med Chem, 2007)

Legend:
[1] = system: Human immunodeficiency virus 1; assay: Antiviral activity against HIV1 pseudovirus in U87 cells expressing CD4 and CCR5 after 72 hrs by M33 pseudotyped assay; type: functional, organism-based, U-87MG ATCC; conditions: Human immunodeficiency virus 1, U-87 MG
How it was run: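 M33 pseudotyped viral attachment assay giving IC50 values. Specificity for HIV was judged by counter-screening against AMLV-pseudotyped virus at concentrations above 100× the M33 IC50.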

[2] = Cytotoxicity against human U87 cells expressing CD4 and CXCR4; type: cell-based, U-87MG ATCC
[3] = system: Human immunodeficiency virus; assay: Antiviral activity against HIV 584.000220 by viral replication assay; type: functional, organism-based; conditions: Human immunodeficiency virus 1
[4] = system: Human immunodeficiency virus; assay: Antiviral activity against HIV 584.000063P1B by viral replication assay; type: functional, organism-based; conditions: Human immunodeficiency virus 1
[5] = system: Human immunodeficiency virus; assay: Antiviral activity against HIV 208.000923 by viral replication assay; type: functional, organism-based; conditions: Human immunodeficiency virus 1
[6] = system: Human immunodeficiency virus; assay: Antiviral activity against HIV 589.000049 by viral replication assay; type: functional, organism-based; conditions: Human immunodeficiency virus 1
[7] = system: Human immunodeficiency virus; assay: Antiviral activity against HIV 589.000821 by viral replication assay; type: functional, organism-based; conditions: Human immunodeficiency virus 1
[8] = system: Human immunodeficiency virus; assay: Antiviral activity against HIV 589.000033 by viral replication assay; type: functional, organism-based; conditions: Human immunodeficiency virus 1
[9] = system: Human immunodeficiency virus; assay: Antiviral activity against HIV 584.000030 by viral replication assay; type: functional, organism-based; conditions: Human immunodeficiency virus 1
[10] = system: Human immunodeficiency virus; assay: Antiviral activity against HIV 584.000039 by viral replication assay; type: functional, organism-based; conditions: Human immunodeficiency virus 1
[11] = system: Human immunodeficiency virus; assay: Antiviral activity against HIV 584.000058 by viral replication assay; type: functional, organism-based; conditions: Human immunodeficiency virus 1
[12] = system: Human immunodeficiency virus; assay: Antiviral activity against HIV 584.000088 by viral replication assay; type: functional, organism-based; conditions: Human immunodeficiency virus 1
[13] = system: Human immunodeficiency virus; assay: Antiviral activity against HIV 584.000241 by viral replication assay; type: functional, organism-based; conditions: Human immunodeficiency virus 1
[14] = system: Human immunodeficiency virus; assay: Antiviral activity against HIV 584.000016 by viral replication assay; conditions: Human immunodeficiency virus 1

Row | SMILES | IC50 [1] [nM] | CC50 [2] [nM] | IC50 [3] [nM] | IC50 [4] [nM] | IC50 [5] [nM] | IC50 [6] [nM] | IC50 [7] [nM] | IC50 [8] [nM] | IC50 [9] [nM] | IC50 [10] [nM] | IC50 [11] [nM] | IC50 [12] [nM] | IC50 [13] [nM] | IC50 [14] [nM]
1 | CC1CN(C(=O)c2ccccc2)CCN1S(=O)(=O)c1c[nH]c2c(-n3ccnn3)nccc12 (racemic) | 54 | > 40000 | 2 | 460 | 465 | 46 | 330 | 492 | 267 | 1800 | 1400 | 116 | 8 | 513
2 | COc1ccnc2[nH]cc(C(=O)C(=O)N3CCN(C(=O)c4ccccc4)C[C@H]3C)c12 | 8 | > 40000 | 4 | 37 | 1400 | 6 | 2800 | 28 | 31 | 400 | 58 | 14 | 118 | 40
